Source: ChEMBL document CHEMBL4261600 (Eur J Med Chem, 2018)

Columns and labels:
[1] = Cmax in beagle dog at 10 mg/kg, po by LC-MS/MS analysis; format: ADME, organism-based, Canis lupus familiaris; parameters: dose 10 mg/kg, route oral; conditions: in vivo
[2] = molecular target: Epidermal growth factor receptor (Homo sapiens) (UniProt P00533); experiment: Binding affinity to human partial length EGFR S752-I759del mutant expressed in bacterial expression system assessed as remaining unbound target protein level at 1000 nM by Kinomescan method relative to control
How it was run: (§1)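 KINOMEscan competition-binding profiling across the panel of 468 kinases and mutants, with inhibitor tested at 1 μM. Binding is expressed as percent of control, with DMSO as the reference control.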

[3] = molecular target: Phosphatidylinositol 5-phosphate 4-kinase type-2 gamma (Homo sapiens) (UniProt Q8TBX8); experiment: Binding affinity to wild-type human partial length PIP5K2C (M1 to A421 residues) expressed in mammalian expression system assessed as remaining unbound target protein level at 1000 nM by Kinomescan method relative to control
[4] = MRT (0 to infinity) in mouse at 10 mg/kg, po by LC-MS/MS analysis; format: ADME, organism-based; conditions: in vivo
[5] = Tmax in beagle dog at 10 mg/kg, po by LC-MS/MS analysis; format: ADME, organism-based, Canis lupus familiaris; conditions: in vivo
[6] = tested on: Phosphatidylinositol 4,5-bisphosphate 3-kinase catalytic subunit alpha isoform (Homo sapiens), P42336 [E545K]; experiment: Binding affinity to human partial length PIK3CA E545K mutant (R108 to N1068 residues) expressed in mammalian expression system assessed as remaining unbound target protein level at 1000 nM by Kinomescan method relative to control; how it was run: as §1
Sequence of Phosphatidylinositol 4,5-bisphosphate 3-kinase catalytic subunit alpha isoform (Homo sapiens), P42336 [E545K] (P42336 whole entry E545K, the tested form may be a part, canonical isoform): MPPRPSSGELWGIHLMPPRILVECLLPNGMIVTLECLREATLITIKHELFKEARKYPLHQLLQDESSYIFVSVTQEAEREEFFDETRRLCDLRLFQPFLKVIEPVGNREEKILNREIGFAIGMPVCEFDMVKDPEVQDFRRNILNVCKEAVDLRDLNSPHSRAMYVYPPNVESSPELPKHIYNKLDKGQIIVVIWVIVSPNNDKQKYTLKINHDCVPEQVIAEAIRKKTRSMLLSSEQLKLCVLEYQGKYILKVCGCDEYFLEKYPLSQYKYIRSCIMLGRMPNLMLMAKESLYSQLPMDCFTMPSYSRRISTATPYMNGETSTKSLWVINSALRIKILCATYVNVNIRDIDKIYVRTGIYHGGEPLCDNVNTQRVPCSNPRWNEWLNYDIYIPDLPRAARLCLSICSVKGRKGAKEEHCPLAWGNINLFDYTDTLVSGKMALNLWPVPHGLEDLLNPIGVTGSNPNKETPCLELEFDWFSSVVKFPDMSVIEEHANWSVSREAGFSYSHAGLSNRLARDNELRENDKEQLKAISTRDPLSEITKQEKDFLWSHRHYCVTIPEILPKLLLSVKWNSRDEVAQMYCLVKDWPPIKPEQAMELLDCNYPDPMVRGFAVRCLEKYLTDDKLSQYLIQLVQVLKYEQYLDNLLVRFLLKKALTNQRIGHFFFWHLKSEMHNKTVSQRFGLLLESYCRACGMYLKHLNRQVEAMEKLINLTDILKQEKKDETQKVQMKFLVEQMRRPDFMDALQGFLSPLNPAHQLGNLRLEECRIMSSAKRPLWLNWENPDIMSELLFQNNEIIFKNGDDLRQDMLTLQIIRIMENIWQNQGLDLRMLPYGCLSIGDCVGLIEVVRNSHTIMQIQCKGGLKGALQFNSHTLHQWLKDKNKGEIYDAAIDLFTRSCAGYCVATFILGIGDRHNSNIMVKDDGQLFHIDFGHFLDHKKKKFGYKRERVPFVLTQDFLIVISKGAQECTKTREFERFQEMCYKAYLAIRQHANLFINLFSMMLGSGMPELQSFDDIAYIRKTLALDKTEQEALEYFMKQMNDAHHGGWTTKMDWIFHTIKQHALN

[7] = molecular target: Mitogen-activated protein kinase 6 (Homo sapiens) (UniProt Q16659); experiment: Binding affinity to wild-type human partial length ERK3 (M1 to P413 residues) expressed in bacterial expression system assessed as remaining unbound target protein level at 1000 nM by Kinomescan method relative to control
[8] = molecular target: Calcium/calmodulin-dependent protein kinase type II subunit delta (Homo sapiens) (UniProt Q13557); experiment: Binding affinity to wild-type human partial length CAMK2D (M1 to E329 residues) expressed in bacterial expression system assessed as remaining unbound target protein level at 1000 nM by Kinomescan method relative to control
How it was run: (§2)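 Profiled in a KINOMEscan binding panel with the inhibitor at a single concentration of 1 μM. Binding to each kinase was read out as percent of control, relative to a DMSO control. Strong binders were defined as those with a percent control value below 1.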

[9] = molecular target: Serine/threonine-protein kinase Nek4 (Homo sapiens) (UniProt P51957); experiment: Binding affinity to wild-type human full length NEK4 (M1 to F841 residues) expressed in mammalian expression system assessed as remaining unbound target protein level at 1000 nM by Kinomescan method relative to control
Sequence of Serine/threonine-protein kinase Nek4 (Homo sapiens) (P51957 whole entry, looked up, the tested form may be a part): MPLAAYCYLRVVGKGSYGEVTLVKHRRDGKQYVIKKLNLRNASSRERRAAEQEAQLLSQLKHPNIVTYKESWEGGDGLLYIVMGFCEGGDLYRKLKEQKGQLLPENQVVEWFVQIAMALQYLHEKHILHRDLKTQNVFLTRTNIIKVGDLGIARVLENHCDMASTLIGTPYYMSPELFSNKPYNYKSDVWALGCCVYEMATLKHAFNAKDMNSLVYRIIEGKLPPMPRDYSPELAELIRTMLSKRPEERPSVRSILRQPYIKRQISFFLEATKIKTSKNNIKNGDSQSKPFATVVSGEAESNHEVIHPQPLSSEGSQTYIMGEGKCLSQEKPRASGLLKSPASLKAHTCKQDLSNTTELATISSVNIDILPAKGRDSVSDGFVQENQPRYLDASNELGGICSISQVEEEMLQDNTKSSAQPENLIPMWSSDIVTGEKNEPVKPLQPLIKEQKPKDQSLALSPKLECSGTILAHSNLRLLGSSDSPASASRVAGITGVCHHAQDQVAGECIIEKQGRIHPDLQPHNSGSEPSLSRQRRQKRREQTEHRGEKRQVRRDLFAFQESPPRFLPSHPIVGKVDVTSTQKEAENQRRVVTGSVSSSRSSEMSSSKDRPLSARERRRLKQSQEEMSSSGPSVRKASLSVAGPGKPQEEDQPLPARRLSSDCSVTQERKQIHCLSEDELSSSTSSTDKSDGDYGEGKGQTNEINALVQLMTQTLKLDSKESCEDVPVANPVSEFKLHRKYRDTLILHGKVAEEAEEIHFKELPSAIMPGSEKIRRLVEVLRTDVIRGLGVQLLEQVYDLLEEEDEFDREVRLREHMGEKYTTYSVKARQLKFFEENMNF
How it was run: (§3)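 Single-point competition binding screen across a panel of 468 kinases and mutants, with the inhibitor at 1 μM. Binding is read out as percent of a DMSO control, and targets below 1 percent control were classed as strong binders.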

[10] = molecular target: Serine/threonine-protein kinase Nek10 (Homo sapiens) (UniProt Q6ZWH5); experiment: Binding affinity to wild-type human partial length NEK10 (L488 to R809 residues) expressed in mammalian expression system assessed as remaining unbound target protein level at 1000 nM by Kinomescan method relative to control
[11] = tested on: Canis familiaris; experiment: AUC (0 to infinity) in beagle dog at 2 mg/kg, iv by LC-MS/MS analysis; format: ADME, organism-based, Canis lupus familiaris; parameters: dose 2 mg/kg, route intravenous, time infinity; conditions: in vivo
How it was run: (§4)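 Non-compartmental PK. Male SD rats 190-210 g, mice and beagle dogs acclimatized one week, fasted 12 h with water, split into iv and po groups (mice 48, rats 6, dogs 6). iv 3/3/2 mg/kg (mice/rats/dogs); po 10/20/10 mg/kg; vehicle DMSO in 5% glucose water. Blood at 2 or 5 to 720 min; plasma protein-precipitated with methanol, caffeine internal standard, LC-MS/MS.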

[12] = molecular target: Tyrosine-protein kinase Fes/Fps (Homo sapiens) (UniProt P07332); experiment: Binding affinity to wild-type human partial length FES (I527 to R822 residues) expressed in bacterial expression system assessed as remaining unbound target protein level at 1000 nM by Kinomescan method relative to control
How it was run: (§5)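 KINOMEscan binding panel of 468 kinases/mutants. Inhibitor was tested at a single concentration of 1 μM. Binding is reported as percent of control, defined relative to a DMSO control.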

[13] = molecular target: Death-associated protein kinase 2 (Homo sapiens) (UniProt Q9UIK4); experiment: Binding affinity to wild-type human full length DAPK2 (M1 to S370 residues) expressed in bacterial expression system assessed as remaining unbound target protein level at 1000 nM by Kinomescan method relative to control
How it was run: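 KINOMEscan competition binding profile across a panel of 468 kinases and mutants, with the inhibitor tested at a single concentration of 1 μM. Binding is reported as percent of control, meaning signal relative to a DMSO control.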

[14] = tested on: Tyrosine-protein kinase ABL1 (Homo sapiens), P00519 [E255K]; experiment: Binding affinity to human phosphorylated ABL1 E255K mutant (S229 to K512 residues) expressed in mammalian expression system assessed as remaining unbound target protein level at 1000 nM by Kinomescan method relative to control; how it was run: as §1
Sequence of Tyrosine-protein kinase ABL1 (Homo sapiens), P00519 [E255K] (P00519 whole entry E255K, the tested form may be a part): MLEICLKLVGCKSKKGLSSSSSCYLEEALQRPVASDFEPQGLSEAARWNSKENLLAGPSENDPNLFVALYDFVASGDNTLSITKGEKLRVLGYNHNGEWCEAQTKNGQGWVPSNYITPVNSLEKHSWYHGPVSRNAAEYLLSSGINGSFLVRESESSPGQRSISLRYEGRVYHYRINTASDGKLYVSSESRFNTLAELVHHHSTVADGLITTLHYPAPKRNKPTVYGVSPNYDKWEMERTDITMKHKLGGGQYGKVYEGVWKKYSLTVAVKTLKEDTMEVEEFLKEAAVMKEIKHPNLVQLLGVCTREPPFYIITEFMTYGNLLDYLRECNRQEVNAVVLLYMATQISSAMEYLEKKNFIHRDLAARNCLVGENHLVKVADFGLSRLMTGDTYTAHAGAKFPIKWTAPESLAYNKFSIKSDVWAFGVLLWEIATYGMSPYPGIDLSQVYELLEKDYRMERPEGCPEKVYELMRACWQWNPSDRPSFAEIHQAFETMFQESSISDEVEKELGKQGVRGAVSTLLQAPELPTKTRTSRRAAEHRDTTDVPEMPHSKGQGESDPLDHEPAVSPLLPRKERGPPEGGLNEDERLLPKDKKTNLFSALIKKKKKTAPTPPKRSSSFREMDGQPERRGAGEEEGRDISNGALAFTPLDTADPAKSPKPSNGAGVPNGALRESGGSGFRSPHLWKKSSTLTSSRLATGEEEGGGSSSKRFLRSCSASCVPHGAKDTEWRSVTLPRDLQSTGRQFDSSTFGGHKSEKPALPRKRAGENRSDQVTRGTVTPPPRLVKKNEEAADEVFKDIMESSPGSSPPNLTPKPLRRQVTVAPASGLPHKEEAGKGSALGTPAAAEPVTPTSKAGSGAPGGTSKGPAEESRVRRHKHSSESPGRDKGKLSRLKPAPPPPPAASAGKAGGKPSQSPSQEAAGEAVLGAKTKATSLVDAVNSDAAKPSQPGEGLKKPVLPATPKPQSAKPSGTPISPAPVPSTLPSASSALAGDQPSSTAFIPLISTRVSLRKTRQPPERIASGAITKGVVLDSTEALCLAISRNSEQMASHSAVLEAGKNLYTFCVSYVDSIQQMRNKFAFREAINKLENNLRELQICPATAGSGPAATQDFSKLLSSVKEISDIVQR

[15] = AUC (0 to infinity) in mouse at 10 mg/kg, po by LC-MS/MS analysis; format: ADME, organism-based; parameters: dose 10 mg/kg, route oral, time infinity; conditions: in vivo; how it was run: as §4
[16] = tested on: Mast/stem cell growth factor receptor Kit (Homo sapiens), P10721 [D816H]; experiment: Binding affinity to human partial length KIT D816H mutant (I571 to D952 residues) expressed in mammalian expression system assessed as remaining unbound target protein level at 1000 nM by Kinomescan method relative to control; how it was run: as §1
[17] = molecular target: Protein kinase C delta type (Homo sapiens) (UniProt Q05655); experiment: Binding affinity to wild-type human partial length PRKCD (Q328 to D676 residues) expressed in bacterial expression system assessed as remaining unbound target protein level at 1000 nM by Kinomescan method relative to control
[18] = molecular target: Ribosomal protein S6 kinase alpha-4 (Homo sapiens) (UniProt O75676); experiment: Binding affinity to wild-type human partial length C-terminal RPS6KA4 kinase domain 2 (M375 to T705 residues) expressed in mammalian expression system assessed as remaining unbound target protein level at 1000 nM by Kinomescan method relative to control; how it was run: as §2
[19] = molecular target: Serine/threonine-protein kinase TAO1 (Homo sapiens) (UniProt Q7L7X3); experiment: Binding affinity to wild-type human partial length TAOK1 (M1 to A320 residues) expressed in mammalian expression system assessed as remaining unbound target protein level at 1000 nM by Kinomescan method relative to control
Sequence of Serine/threonine-protein kinase TAO1 (Homo sapiens) (Q7L7X3 whole entry, the tested form may be a part): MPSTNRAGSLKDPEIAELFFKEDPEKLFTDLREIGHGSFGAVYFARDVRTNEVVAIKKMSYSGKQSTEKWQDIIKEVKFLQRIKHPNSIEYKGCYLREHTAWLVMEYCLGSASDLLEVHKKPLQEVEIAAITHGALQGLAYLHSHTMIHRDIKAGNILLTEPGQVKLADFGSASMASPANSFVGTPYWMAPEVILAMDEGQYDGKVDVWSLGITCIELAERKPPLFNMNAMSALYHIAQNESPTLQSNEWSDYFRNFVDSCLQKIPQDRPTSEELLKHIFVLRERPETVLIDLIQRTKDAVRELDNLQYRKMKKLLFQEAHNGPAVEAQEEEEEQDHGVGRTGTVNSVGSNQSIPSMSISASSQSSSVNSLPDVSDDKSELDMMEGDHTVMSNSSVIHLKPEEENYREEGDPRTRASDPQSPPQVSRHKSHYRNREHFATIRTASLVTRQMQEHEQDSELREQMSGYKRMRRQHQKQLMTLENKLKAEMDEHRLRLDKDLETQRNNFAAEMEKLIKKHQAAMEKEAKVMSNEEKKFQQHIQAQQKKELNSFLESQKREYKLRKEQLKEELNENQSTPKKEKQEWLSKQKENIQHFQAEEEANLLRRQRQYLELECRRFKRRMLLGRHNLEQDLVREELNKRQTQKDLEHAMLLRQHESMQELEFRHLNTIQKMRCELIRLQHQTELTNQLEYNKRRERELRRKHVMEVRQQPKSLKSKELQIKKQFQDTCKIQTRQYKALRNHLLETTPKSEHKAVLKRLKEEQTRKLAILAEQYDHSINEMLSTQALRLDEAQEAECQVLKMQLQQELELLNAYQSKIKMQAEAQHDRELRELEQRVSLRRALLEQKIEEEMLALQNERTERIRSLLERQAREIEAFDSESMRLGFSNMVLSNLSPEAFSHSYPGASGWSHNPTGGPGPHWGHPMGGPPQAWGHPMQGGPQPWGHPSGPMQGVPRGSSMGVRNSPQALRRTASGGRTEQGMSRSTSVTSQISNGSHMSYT

[20] = molecular target: MAP/microtubule affinity-regulating kinase 3 (Homo sapiens) (UniProt P27448); experiment: Binding affinity to wild-type human full length MARK3 (M1 to L729 residues) expressed in bacterial expression system assessed as remaining unbound target protein level at 1000 nM by Kinomescan method relative to control; how it was run: as §3
[21] = AUC (0 to t) in beagle dog at 2 mg/kg, iv by LC-MS/MS analysis; format: ADME, organism-based, Canis lupus familiaris; conditions: in vivo; how it was run: as §4
[22] = molecular target: Ephrin type-A receptor 7 (Homo sapiens) (UniProt Q15375); experiment: Binding affinity to wild-type human partial length EPHA7 (Y608 to S912 residues) expressed in bacterial expression system assessed as remaining unbound target protein level at 1000 nM by Kinomescan method relative to control; how it was run: as §5
Sequence of Ephrin type-A receptor 7 (Homo sapiens) (Q15375 28-998 limits assumed): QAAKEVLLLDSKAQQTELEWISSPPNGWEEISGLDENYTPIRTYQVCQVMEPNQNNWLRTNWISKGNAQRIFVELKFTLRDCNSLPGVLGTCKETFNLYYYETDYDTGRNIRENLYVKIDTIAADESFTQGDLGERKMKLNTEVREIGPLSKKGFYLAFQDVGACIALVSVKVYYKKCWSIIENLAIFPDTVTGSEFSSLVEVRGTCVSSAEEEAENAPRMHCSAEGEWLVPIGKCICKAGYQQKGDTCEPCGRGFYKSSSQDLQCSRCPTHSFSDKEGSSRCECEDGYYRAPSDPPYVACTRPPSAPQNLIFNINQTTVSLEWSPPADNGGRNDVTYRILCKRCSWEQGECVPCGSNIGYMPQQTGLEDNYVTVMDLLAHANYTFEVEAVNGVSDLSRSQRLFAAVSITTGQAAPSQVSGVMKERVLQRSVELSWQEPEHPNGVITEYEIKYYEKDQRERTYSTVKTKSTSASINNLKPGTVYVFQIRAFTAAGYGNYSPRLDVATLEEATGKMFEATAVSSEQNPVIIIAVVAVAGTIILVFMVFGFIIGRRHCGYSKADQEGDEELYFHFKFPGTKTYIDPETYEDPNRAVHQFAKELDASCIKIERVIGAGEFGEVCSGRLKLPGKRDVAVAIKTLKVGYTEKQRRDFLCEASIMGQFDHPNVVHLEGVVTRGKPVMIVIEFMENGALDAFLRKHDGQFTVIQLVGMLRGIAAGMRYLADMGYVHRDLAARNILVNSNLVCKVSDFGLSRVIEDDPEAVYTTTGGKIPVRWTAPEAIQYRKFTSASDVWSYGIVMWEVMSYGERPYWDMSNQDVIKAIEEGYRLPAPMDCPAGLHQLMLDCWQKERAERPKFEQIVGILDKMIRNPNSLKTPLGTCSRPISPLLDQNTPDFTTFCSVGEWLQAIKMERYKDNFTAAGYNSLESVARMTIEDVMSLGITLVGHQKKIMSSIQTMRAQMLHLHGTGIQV

SMILES: COCCN[C@H]1CC[C@H](Nc2cc(-c3csc(NCC4(C#N)CCOCC4)n3)c(Cl)cn2)CC1
- Cmax [1]: 771 ng/mL
- Activity [2]: 87%
- Activity [3]: 59%
- MRT inf [4]: 3.48 h
- Tmax [5]: 1.33 h
- Activity [6]: 100%
- Activity [7]: 88%
- Activity [8]: 83%
- Activity [9]: 98%
- Activity [10]: 87%
- AUC [11]: 3121.69 ng·h/mL
- Activity [12]: 99%
- Activity [13]: 95%
- Activity [14]: 72%
- AUC(0-inf) [15]: 612 ng·h/mL
- Activity [16]: 72%
- Activity [17]: 91%
- Activity [18]: 65%
- Activity [19]: 36%
- Activity [20]: 100%
- AUC(0-t) [21]: 2010 ng·h/mL
- Activity [22]: 94%
